Our source for the IC50 values is ChEMBL document CHEMBL3769399, “Synthesis and cytotoxic activities of some pyrazoline derivatives bearing phenyl pyridazine core as new apoptosis inducers” (Eur J Med Chem, 2016).

Common to all, as to type: functional, cell-based
One experiment deals with A549. Put plainly: Antiproliferative activity against human A549 cells assessed as cell viability after 24 hrs by MTT assay. The note with it: A549, 24 h. Put shortly: (§1)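 Monolayers in DMEM (A549) or RPMI (MCF-7) with 10% fetal calf serum, penicillin and streptomycin at 37 °C and 5% CO2. Seeded overnight at 10^3 cells/well, then dosed at 0–100 from a serum-free stock in 1% DMSO diluted in complete medium. After 24 h, viability was read by WST-1 premix at 450 nm and blank-corrected against untreated cells. IC50 given as mean with standard error.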
(In general: Formazan colour is commonly taken as a measure of viable cells.)

Another experiment deals with HepG2. Put plainly: Antiproliferative activity against human HepG2 cells assessed as cell viability after 24 hrs by MTT assay. The note with it: HepG2, 24 h. The method in brief: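 HepG2 grown as monolayer in DMEM plus 10% fetal calf serum and penicillin/streptomycin at 37 °C, 5% CO2. Plated overnight at 10^3 cells/well and exposed 24 h to five levels (0–100) diluted in complete medium from a 1% DMSO stock. WST-1 absorbance at 450 nm gave blank-corrected % viability versus untreated control, from which IC50 was derived.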

The subject of the next experiment is MCF7. The experiment is described as follows: Antiproliferative activity against human MCF7 cells assessed as cell viability after 24 hrs by MTT assay. The conditions noted are these: MCF7, 24 h. Put shortly: as §1
Experiment [1] can be described thus: Antiproliferative activity against human Caco2 cells assessed as cell viability after 24 hrs by MTT assay. The note with it: Caco-2, 24 h. Put shortly: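 CaCo-2 kept in RPMI with 10% fetal calf serum and antibiotics at 37 °C, 5% CO2. Cells were seeded at 10^3 per well overnight, then treated 24 h at 0, 5, 10, 50 and 100, diluted from a stock containing 1% DMSO. Viability came from WST-1 read at 450 nm, blank-subtracted and normalised to untreated cells.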

Bounds are passed on as bounds.

By IC50 is commonly meant the concentration that gives 50% inhibition. With `COc1ccc(C2CC(c3ccc(Cl)cc3)=NN2c2ccc(-c3ccccc3)nn2)c(OC)c1` (stereo not drawn), the IC50 (in the experiment on A549; in the experiment with HepG2; in the experiment with MCF7; in experiment [1]) was over 100 µM throughout.
For `COc1cc(C2CC(c3ccc(Cl)cc3)=NN2c2ccc(-c3ccccc3)nn2)cc(OC)c1OC` (stereo not drawn), the concentration for half-maximal inhibition (IC50) in the experiment on A549 is 83.3 µM; in the experiment with HepG2 it was over 100 µM; with MCF7, 100 µM; in experiment [1], over 100 µM.
In the case of `c1ccc(C2=NN(c3ccc(-c4ccccc4)nn3)C(c3ccccc3)C2)cc1` (stereo not drawn), the IC50 with A549 is over 100 µM; in the experiment on HepG2 it was 10 µM; in the experiment on MCF7, 23.8 µM; in experiment [1], 40.9 µM.
In the case of `COc1cc(C2CC(c3ccccc3)=NN2c2ccc(-c3ccccc3)nn2)cc(OC)c1OC` (stereo not drawn), the IC50 with A549 was 83.8 µM; with HepG2 it was 100 µM; in the experiment with MCF7, 70 µM; in experiment [1] it was over 100 µM.
With `COc1ccc(C2=NN(c3ccc(-c4ccccc4)nn3)C(c3cc(OC)c(OC)c(OC)c3)C2)cc1` (stereo not drawn), the IC50 in the experiment with A549 was over 100 µM; in the experiment on HepG2, over 100 µM; in the experiment with MCF7 it was 100 µM; in experiment [1], over 100 µM.
On to `COc1ccc(C2=NN(c3ccc(-c4ccccc4)nn3)C(c3ccc(OC)cc3)C2)cc1` (stereo not drawn), for which the IC50 in the experiment with A549 is over 100 µM; in the experiment on HepG2, over 100 µM; with MCF7, 100 µM; in experiment [1] it was over 100 µM.
Regarding `COc1ccc(C2=NN(c3ccc(-c4ccccc4)nn3)C(c3ccc(OC)cc3OC)C2)cc1` (stereo not drawn), the IC50 in the experiment with A549 was 100 µM; in the experiment with HepG2, over 100 µM; in the experiment on MCF7, 100 µM; in experiment [1], over 100 µM.
On to `COc1ccc(C2CC(c3ccccc3)=NN2c2ccc(-c3ccccc3)nn2)cc1` (stereo not drawn), for which the IC50 in the experiment with A549 is 91.7 µM; in the experiment on HepG2, over 100 µM; in the experiment with MCF7 it was 100 µM; in experiment [1] it was over 100 µM.
`COc1ccc(C2=NN(c3ccc(-c4ccccc4)nn3)C(c3ccccc3)C2)cc1` (stereo not drawn): the IC50 was 75.9 µM in the experiment with A549, over 100 µM in the experiment on HepG2, over 100 µM in the experiment with MCF7 and over 100 µM in experiment [1].
On to `COc1ccc(C2=NN(c3ccc(-c4ccccc4)nn3)C(c3ccc(F)cc3)C2)cc1` (stereo not drawn), for which the IC50 is over 100 µM in the experiment on A549, 9.16 µM in the experiment on HepG2, 20 µM in the experiment with MCF7 and 18.1 µM in experiment [1].
For `COc1ccc(C2CC(c3ccc(Cl)cc3)=NN2c2ccc(-c3ccccc3)nn2)cc1` (stereo not drawn), the concentration for half-maximal inhibition (IC50) in the experiment with A549 is 100 µM; in the experiment with HepG2 it was over 100 µM; in the experiment on MCF7, 100 µM; in experiment [1] it was over 100 µM.
As for `COc1ccc(C2=NN(c3ccc(-c4ccccc4)nn3)C(c3ccc(Cl)cc3)C2)cc1` (stereo not drawn), the IC50 is 100 µM in the experiment on A549, over 100 µM with HepG2, 58 µM in the experiment with MCF7 and over 100 µM in experiment [1].
`COc1ccc(C2=NN(c3ccc(-c4ccccc4)nn3)C(c3ccc(C(F)(F)F)cc3)C2)cc1` (stereo not drawn): the half-maximal inhibitory concentration (IC50) was over 100 µM in the experiment on A549, over 100 µM with HepG2, 46.8 µM in the experiment with MCF7 and 65 µM in experiment [1].
With `COc1cccc2c1C(=O)c1c(O)c3c(c(O)c1C2=O)C[C@@](O)(C(=O)CO)C[C@@H]3O[C@H]1C[C@H](N)[C@H](O)[C@H](C)O1` [DOXORUBICIN], the IC50 in experiment [1] came out at 3 µM.
